Shown are actives, neighbours in structure and some others; about 2.3% of the full set was active somewhere.
TPT1 inhibitor – inhibitors of Candida albicans tRNA 2'-phosphotransferase TPT1; inhibition, % at 5 µM; recombinant caTPT1, FP RNA substrate dephosphorylation; 0.81% of 300,000 active;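 active = inhibition above the mean of all tested compounds plus 3 SD, set per screening campaign, cut at about 24% in these data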;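 also: plate controls were DMSO alone for no effect and ferristatin control at 100 nM for full effect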
Myeloid diff MLP – promotes myeloid progenitor differentiation. AID 624256. calls only at 10 µM. 1% of 360,000 active. ER-HoxA9 myeloid progenitors, lysozyme-GFP differentiation, flow cytometry;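 active = normalized GFP-positive differentiation at or above the plate's own cutoff, the solvent-only control mean plus 3 SD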;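 also: cells exposed to compound for four days before flow analysis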
HNF4A DNA FP – change in binding of human HNF4 alpha to DNA; P41235; HNF4a-FITC DNA binding, fluorescence polarization, 1 h; activity change, % at 10 µM; 0.3% of 360,000 active; in the data active = activity change above about 30%, passing the limit was not always enough
CSN inh – CSN deneddylation inhibition; Q92905; Purified CSN, SCF-Nedd8-OG deneddylation, fluorescence polarization; inhibition, % at 12.5 µM; 0.38% of 360,000 active; AID 651999;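 active = pattern-corrected inhibition above about 35%, with an unprinted fluorescence ratio check between 0.5 and 1.5, limit read from the data, passing the limit was not always enough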;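 also: 0% = enzyme with substrate and 100% = substrate without enzyme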
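Test system: purified human Csn5 enzyme expressed in HEK293T cells. Amount: 0.24 nM enzyme. Reagent: SCFSkp2-Nedd8OG substrate at 10 nM final. Schedule: 90 min incubation of compound, enzyme and substrate at room temperature. Detection: fluorescence polarization. Read-out: % inhibition of substrate cleavage by Csn5.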
Rpn11 block – Rpn11 (human) deubiquitinase inhibition; human 26S proteasome, Ub4-pepOG fluorescence polarization; 20S core pre-blocked with epoxomicin; inhibition, % at 20 µM; 0.59% of 360,000 active;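 active = inhibition at 20 µM, scaled to each plate's controls, above about 33%, limit read from the data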
Target sequence (O00487 whole entry, looked up): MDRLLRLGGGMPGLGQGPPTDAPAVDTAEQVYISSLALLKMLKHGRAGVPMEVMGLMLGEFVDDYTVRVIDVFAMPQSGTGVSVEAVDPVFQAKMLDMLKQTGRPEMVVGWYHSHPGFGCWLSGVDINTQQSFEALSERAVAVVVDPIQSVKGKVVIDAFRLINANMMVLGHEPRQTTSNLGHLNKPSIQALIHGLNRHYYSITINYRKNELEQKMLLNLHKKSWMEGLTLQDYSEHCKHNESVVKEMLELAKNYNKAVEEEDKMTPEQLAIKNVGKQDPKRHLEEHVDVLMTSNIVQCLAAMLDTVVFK
TPT1 inh confirm – TPT1 (C. albicans) inhibition, confirmation | 74% of 2,400 active | recombinant caTPT1, fluorescence polarization, RNase T1 coupled | inhibition, % at 5 µM | shares compounds with TPT1 inhibitor;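 active = inhibition above the primary screen limit, the mean inhibition of all tested compounds plus 3 SD, cut at about 25% in these data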
RNase T1 inh – RNase T1 inhibition in TPT1 counter-screen; shares compounds with TPT1 inhibitor; AID 2153; RNase T1 cleavage, fluorescence polarization, 1536-well; inhibition, % at 5 µM; 83% of 2,400 active;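 active = inhibition above the solvent-only control well mean plus 3 SD, limit set per screening run, cut at about 23% in these data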;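 also: plate controls were DMSO wells with enzyme for no effect and wells without RNase T1 for full effect; inhibitors block cleavage so intact labeled substrate keeps polarization high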
Target sequence (P00651 whole entry, looked up): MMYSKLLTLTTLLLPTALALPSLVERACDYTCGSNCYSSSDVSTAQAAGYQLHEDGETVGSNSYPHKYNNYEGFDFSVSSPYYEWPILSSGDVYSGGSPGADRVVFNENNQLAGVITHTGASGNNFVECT
Rpn11 confirm – Rpn11 inhibition confirmation, single concentration; purified human 26S proteasome, Ub4-pepOG fluorescence polarization; proteasome pretreated with epoxomicin; 29% of 1,900 active; shares compounds with Rpn11 block; AID 602318; inhibition, % at 20 µM
MMP-2 counter-1 – blocks human MMP-2, flagging nonselective RPN11 hits. shares compounds with Rpn11 block. 4% of 1,900 active. recombinant MMP-2, FRET peptide cleavage fluorescence. AID 602330. inhibition, % at 20 µM;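 also: human MMP-2 activated beforehand with APMA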
Thrombin inh – blocks bovine thrombin, flagging nonselective RPN11 hits. shares compounds with Rpn11 block. bovine thrombin cleavage of Ub4-pepOG, fluorescence polarization. inhibition, % at 20 µM. 13% of 1,900 active. AID 602333;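 active = mean inhibition at least 40% at 20 µM, or signal 3 deviations below plate average, so some actives read negative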;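 also: plate controls were thrombin with DMSO for no effect and buffer wells lacking thrombin for full effect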
Myeloid diff – compounds promoting myeloid differentiation; shares compounds with Myeloid diff MLP; ER-HoxA9 myeloid progenitors, GFP/Mac1 double-positive flow; calls only; 2% of 2,300 active; AID 651706;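 active = share of green or green-and-red cells above 9 and 9% in run 1 or 4 and 3% in run 2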
GFP autofluor – flagged as fluorescent in myeloid differentiation counter-screen; fluorescence response, % (no concentration beside the values); AID 651707; shares compounds with Myeloid diff MLP; ER-HoxA9 myeloid progenitors, no estrogen, GFP autofluorescence flow cytometry; vehicle wells 0%, positive control 100%; 7.4% of 2,300 active;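 active = over 5% cells positive for green fluorescent reporter, or over 2% positive for both it and APC stain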;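 also: range taken on the double positive population between DMSO and positive control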
CSN5 deneddyl – Csn5 (human) deneddylation inhibition, single-concentration validation | Csn5 deneddylation of SCF-Nedd8OG, fluorescence polarization, 90 min | shares compounds with CSN inh | inhibition, % at 16.6 µM | 62% of 540 active; in the data active = inhibition above about 50%;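 also: 0% = DMSO with enzyme and 100% = no enzyme wells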
MMP-2 counter-2 – blocks human MMP-2 in a CSN deneddylation counter-screen. inhibition, % at 16.6 µM. shares compounds with CSN inh. recombinant MMP-2, FRET substrate fluorescence, 60 min. 33% of 540 active;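 active = corrected plate-normalized z-score of 5 or more, or -5 or less, or inhibition of 15% or more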;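 also: plate controls were DMSO wells with enzyme for no effect and buffer wells lacking MMP-2 for full effect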
Thrombin cntr – blocks bovine thrombin in a CSN deneddylation counter-screen | inhibition, % at 16.6 µM | AID 720656 | 49% of 540 active | bovine thrombin cleavage of Ub4-pepOG, fluorescence polarization | shares compounds with CSN inh;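 active = inhibition at or above a set limit, with a fluorescence interference ratio between 0.5 and a set maximum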
* = called active by the depositor. Rule as the data show it, unless noted: active = inhibition above about 40%; inactive = the rest.

Results for COc1ccc(NC(=O)N(C)[C@H]2C[C@H]3c4[nH]c5ccc(-c6ccc7c(c6)OCO7)cc5c4CCN3C[C@H]2[C@H](C)O)cc1 ?
Myeloid diff MLP: inactive; HNF4A DNA FP: -7; CSN inh: -1; Rpn11 block: 16; Myeloid diff: inactive; GFP autofluor: 0

Results for CCOC(=O)C1=C(C)N=c2s/c(=C/c3ccc(OCC(=O)O)c(OC)c3)c(=O)n2C1c1ccc(Cl)cc1 (stereo not drawn) ?
TPT1 inhibitor: 42*; Myeloid diff MLP: inactive; HNF4A DNA FP: 17; CSN inh: 40*; Rpn11 block: 53*; TPT1 inh confirm: 60*; RNase T1 inh: 72*; Rpn11 confirm: 93*; MMP-2 counter-1: -10; Thrombin inh: -7; CSN5 deneddyl: 85*; MMP-2 counter-2: 3; Thrombin cntr: 14

How did Cc1ccc(S(=O)(=O)n2nnc3ccccc32)c(C)c1C do in these assays?
TPT1 inhibitor: -2; Myeloid diff MLP: inactive; HNF4A DNA FP: -4; CSN inh: 7; Rpn11 block: -5

Results for Cc1cc(/C=C2\SC(=S)N(C)C2=O)c(C)n1-c1ccccc1O ?
TPT1 inhibitor: 147*; Myeloid diff MLP: active; HNF4A DNA FP: 84; CSN inh: 39*; TPT1 inh confirm: 147*; RNase T1 inh: 142*; CSN5 deneddyl: 63*; MMP-2 counter-2: -3; Thrombin cntr: 37*

What do the screens show for `CCOC(=O)CN1C(=O)S/C(=C/C=C/c2ccc(N(C)C)cc2)C1=O`?
TPT1 inhibitor: 87*; Myeloid diff MLP: inactive; HNF4A DNA FP: 46*; CSN inh: 40*; TPT1 inh confirm: 87*; RNase T1 inh: 88*; CSN5 deneddyl: 62*; MMP-2 counter-2: -44*; Thrombin cntr: 66*

What do the screens show for `Cc1cc(=O)n(CNC(=O)c2ccccc2)c(=S)[nH]1`?
TPT1 inhibitor: -1; Myeloid diff MLP: inactive; HNF4A DNA FP: -3; CSN inh: 3; Rpn11 block: 0; Myeloid diff: inactive; GFP autofluor: 3

Results for C=CCNC(=O)N1CCCC(C(=O)c2cccc(OC(C)C)c2)C1 (stereo not drawn) ?
TPT1 inhibitor: 1; Myeloid diff MLP: inactive; HNF4A DNA FP: -2; CSN inh: -1; Rpn11 block: 3

Results for CCC(C)n1c(NC(=O)c2ccccc2)c(C#N)c2nc3ccccc3nc21 (stereo not drawn) ?
TPT1 inhibitor: 117*; Myeloid diff MLP: active; HNF4A DNA FP: 33*; CSN inh: 50*; TPT1 inh confirm: 80*; RNase T1 inh: 85*; CSN5 deneddyl: 156*; MMP-2 counter-2: -12; Thrombin cntr: 54*

What do the screens show for `CC1=Nc2ccccc2/C1=C/c1sc(=N)n(-c2nccs2)c1O`?
TPT1 inhibitor: 99*; Myeloid diff MLP: inactive; HNF4A DNA FP: 36; CSN inh: 44*; Rpn11 block: 89*; TPT1 inh confirm: 112*; RNase T1 inh: 122*; Myeloid diff: inactive; GFP autofluor: 47*; CSN5 deneddyl: 48; MMP-2 counter-2: 17*; Thrombin cntr: 43*

How did CCCCCCN1C[C@@H](n2cc(C3CC3)nn2)[C@H](O)C[C@@H]1c1ccc(Cl)cc1 do in these assays?
Myeloid diff MLP: inactive; HNF4A DNA FP: -2; CSN inh: 0; Rpn11 block: 6

Results for O=C1NC(=O)N(c2ccccc2)C1=O ?
TPT1 inhibitor: -3; Myeloid diff MLP: inactive; HNF4A DNA FP: -3; CSN inh: 3; Rpn11 block: -5

How did CC(C)CC[n+]1ccccc1/C=C/c1ccc(N(C)C)cc1 do in these assays?
TPT1 inhibitor: 44*; Myeloid diff MLP: inconclusive; HNF4A DNA FP: 55*; CSN inh: 38*; TPT1 inh confirm: 49*; RNase T1 inh: 58*; CSN5 deneddyl: 88*; MMP-2 counter-2: -58*; Thrombin cntr: 11

Results for O=C(O)Cc1sc(N/N=C\c2ccncc2)nc1-c1ccccc1 ?
TPT1 inhibitor: 52*; Myeloid diff MLP: inactive; HNF4A DNA FP: 21; CSN inh: 34; TPT1 inh confirm: 43*; RNase T1 inh: 51*; Myeloid diff: inactive; GFP autofluor: 0

Results for O=C(N/N=C\c1c(O)ccc2ccccc12)c1ccc(S(=O)(=O)N2CCCCC2)cc1 ?
TPT1 inhibitor: 96*; Myeloid diff MLP: active; HNF4A DNA FP: 71*; CSN inh: 96*; TPT1 inh confirm: 100*; RNase T1 inh: 101*; CSN5 deneddyl: 176*; MMP-2 counter-2: -44*; Thrombin cntr: 32

How did COC(=O)CN1C(=S)N(c2ccc(OC)cc2)C(=O)/C1=C/c1ccc(N2CCOCC2)cc1 do in these assays?
TPT1 inhibitor: 151*; Myeloid diff MLP: inactive; HNF4A DNA FP: 61*; CSN inh: 36*; TPT1 inh confirm: 116*; RNase T1 inh: 123*; CSN5 deneddyl: 175*; MMP-2 counter-2: -22; Thrombin cntr: 14

Results for Cc1ccc(C)c(NC(=S)NCc2cccs2)c1 ?
TPT1 inhibitor: -3; Myeloid diff MLP: inactive; HNF4A DNA FP: 2; CSN inh: -10; Rpn11 block: -6

Compound activity (PubChem BioAssay)
